Screening data from PubChem.
A selection: hits, their analogues and other compounds. The true share with any hit is near 4.4%.
Calb FLC: C. albicans growth inhibition with fluconazole, primary screen, CaCi-2 strain, Alamar Blue fluorescence; 300,000 compounds, 0.57% hits; C. albicans CaCi-2 (fluconazole-resistant clinical isolate) + fluconazole, 48 h; growth inhibition, % (no concentration beside the values);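 active = growth inhibition above about 58% in most replicates, limit read from the data, passing the limit was not always enough; inconclusive = exactly half the replicates above a set limit; inactive = most replicates below a set limit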;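 also: all wells also contain fluconazole at 8 µg/ml as a sub-toxic cotreatment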
HSF1 inh: HSF1 inhibitors in luciferase reporter cells, primary screen, cell-based, NIH3T3, luminescence; NIH3T3-HGL HSE-luciferase, MG132-induced, luminescence 8 h; active compounds read low; activity change, negative = inhibition, % at 7.5 µM (by protocol); 300,000 compounds, 0.77% hits; AID 2098, 2009;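 active = more than half of replicate wells show activity change below -50%, luminescence cut by over half; inconclusive = some wells, but at most half, below -50%; inactive = no replicate well below -50%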;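 also: luciferase reports HSF-1 transcriptional activity via heat shock element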
HIF act: HIF pathway transcriptional activators, primary screen, cell-based, U2OS HRE-luciferase, luminescence; activation, % at 7.5 µM (by protocol); 300,000 compounds, 0.32% hits; AID 1910, 2009; U2OS HRE-luciferase reporter; normalized: DMSO 0%, desferrioxamine 100%;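 active = mean activation of at least 10% of the iron chelator positive control signal, with at least half of replicates also reaching 10%; inconclusive = mean and replicate majority disagree about reaching 10%; inactive = mean and most replicates under 10%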
T cruzi inh: inhibitors of intracellular T. cruzi growth, primary screen, luminescence, NIH3T3 host cells; T. cruzi beta-gal in NIH3T3, 90 h; inhibition, % (no concentration beside the values); 300,000 compounds, 1.4% hits;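 active = mean inhibition across valid replicates above about 55%, limit read from the data; inconclusive = mean below that limit but half or more replicates reach it; inactive = mean below it, under half of replicates reach it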;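 also: signal also drops with host cell toxicity which is not excluded here; higher percent means less beta-gal luminescence so fewer parasites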
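Test system: β-gal T. cruzi (Tulahuen C4) inside NIH/3T3 cells / Quantity: 5,000 cells/well / Measured by: luminescence from GalScreen with 0.05% NP40, read after 60 min / Medium: DMEM plus 2% FBS / Measure: parasite load inhibition, % / Reagent: Tulahuen C4 trypomastigotes, 5000/well / Schedule: co-culture of at least 90 h after 3 h attachment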
HSF-1 act: HSF-1 activators, primary screen, NIH3T3-HGL cells, MG132 stress, luminescence, single point | NIH3T3-HGL HSF-1 luciferase reporter, 8 h; 100% = twice DMSO control signal | activation, % at 9 µM | 300,000 compounds, 1.7% hits;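 active = mean replicate activation of at least 50% with a set share of replicates each reaching 50%; inconclusive = only one of those two conditions met; inactive = mean below 50% and too few replicates reaching it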
Large screens that a line does not name were inactive.

N#C/C(=C\c1ccccc1[N+](=O)[O-])c1nc(C2CC2)cs1	HSF-1 act 51
CCCn1c(=N)n(CC(=O)c2ccc([N+](=O)[O-])cc2)c2ccccc21	Calb FLC 99
CCCOc1cccc(-c2cc(C(=O)N/N=C/c3cccnc3)c3ccccc3n2)c1	none (no result: HSF1 inh, HIF act, T cruzi inh, HSF-1 act)
N#CC1(NC(=O)Cn2ncc(Cl)c(Cl)c2=O)CCCCC1	T cruzi inh 63 (no result: Calb FLC)
COc1ccccc1NS(=O)(=O)c1ccc(Cl)c(NC(=O)CN2C(=O)c3ccccc3C2=O)c1	none
O=C(N/N=C/C(Br)=C\c1ccccc1)c1n[nH]c2c1CCC2	HIF act 12, HSF-1 act 211
Cc1cc(C)c(Cc2c(C)nc3c(C(=O)NCc4ccco4)cnn3c2C)c(C)c1	T cruzi inh 59
CC1C(=O)C(C)C(c2ccc([N+](=O)[O-])cc2)NC1c1ccc([N+](=O)[O-])cc1 (stereo unspecified)	T cruzi inh 67
Cc1nn(CC(=O)NCCc2ccccc2)c(C)c1[N+](=O)[O-]	none
CC1CCCN(c2ncnc3c2cnn3-c2ccccc2)C1 (stereo unspecified)	HSF1 inh -61
COC(=O)CSc1nc(-c2ccc(F)cc2)cc(C(F)(F)F)n1	none
Cc1ccccc1C(=O)O/N=C/c1c(N2CCOCC2)n(C)c2ccccc12	Calb FLC 107
CCCCNC(=O)c1c(CSc2ccc(Cl)cc2)noc1C(=O)NCc1ccccc1	none
CC(C)(Oc1ccc(Cl)cc1)C(=O)Nc1ccc2oc(-c3ccncc3)nc2c1	HSF-1 act 110
COC(=O)C1=CN(Cc2ccc(OC)cc2)C=C(C(=O)OC)C1c1cc(OC)c(OC)c(OC)c1	none
O=[N+]([O-])c1cccc2c(N3CCCC3)ccnc12	none
CCOc1ccc(S(=O)(=O)N(C)c2ccc(OCC(=O)NCCc3ccc(OC)cc3)cc2)cc1	HSF1 inh -53
O=C1/C(=C\c2ccc([N+](=O)[O-])cc2)CCc2ccccc21	HSF-1 act 60
CC(NC(=O)C(=O)N/N=C/c1ccccc1)c1ccccc1 (stereo unspecified)	none
CCN(CCN(C)C)C(=O)C1CCN(S(=O)(=O)c2c(C)noc2/C=C/c2ccccc2F)CC1	HIF act inconclusive
NC(=O)N\N=C/C=C/C=C/c1ccc(F)cc1	none
CCn1c(C(=O)NCc2cccnc2)cc2sc(Cl)cc21	T cruzi inh 62
Cc1ccc(-c2cnn3c(N4CCOCC4)cc(C)nc23)cc1	HSF1 inh -68
Cc1cccc(C)c1NC(=S)/C(=C(\[O-])c1cccs1)[n+]1ccccc1	none
COc1ccc(C2c3ccc(O)cc3Oc3ncn(Cc4ccco4)c(=N)c32)cc1 (stereo unspecified)	HSF-1 act 75
COc1ccc(O)c(/C=N/n2c(-c3ccco3)csc2=Nc2cccnc2)c1	none
CCN1/C(=C/c2ccc3cc(C)ccc3[n+]2CC)Sc2ccc3sccc3c21	Calb FLC 101, T cruzi inh 60
CCCCSc1nc2sc3c(c2c(=O)n1-c1ccccc1)CCN(C)C3	T cruzi inh 55
N#C/C(=C\c1cccs1)C(=O)NCc1ccccc1	none
Cc1nc(NS(=O)(=O)c2ccc(Br)cc2)c2c3c(sc2n1)CCC3	Calb FLC 92
Cc1ccc(C(=O)C(C)Oc2cccc(NC(=O)c3ccco3)c2)cc1 (stereo unspecified)	none
COc1ccc(CC(=O)Nc2nccs2)cc1OC	none
Cc1cccc(C)c1NC(=O)CN1C(=O)NC(C)(CCc2ccccc2)C1=O (stereo unspecified)	HSF1 inh -91
O=C(c1ccncc1)N1CCN(c2ccc(F)cc2)CC1	HSF1 inh -66
N#CCCN(Cc1cccs1)C(=O)Nc1ccc(F)cc1	none (no result: T cruzi inh)
COc1ccc(OC)c2sc(N3CCCCC3)nc12	none
CCC(C)NCCOCCOc1ccc(Br)cc1 (stereo unspecified)	T cruzi inh 66
Cc1ccc(Nc2ccc(N3CCN(c4ccc([N+](=O)[O-])cc4)CC3)nn2)cc1	none
CC(C)[C@H](NC(N)=O)C(=O)NNC(=O)COc1cccc(C(F)(F)F)c1	HSF-1 act 142
COc1cccc(OC)c1C(=O)NC(=S)NNC(=O)[C@H]1C[C@@H]1c1ccccc1	none
Cc1ccc(/C=N/NC(=O)CN2CCN(S(=O)(=O)c3ccc(Br)cc3)CC2)s1	none
O=S1(=O)Cc2cc3ccccc3cc2C1	none
